# Screens from PubChem.
# A selection: hits, their analogues and other compounds. The true share with any hit is near 3.5%.
# RGS4 block: human RGS4 inhibition. actives 0.45% (n = 310,000). P49798. B-score at 10 µM. HEK293 M3R/RGS4 inducible, Fluo-4 calcium flux; active compounds read high; triggered by carbachol at its EC20;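 active means B-score, a plate-corrected calcium signal, over three deviations above library mean, with baseline fluorescence within five deviations of library mean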;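 further: RGS4 expression induced by doxycycline in cells with stable M3 receptor; B-score is computed from the integrated fluorescence ratio over baseline after carbachol; higher B-score means a larger calcium signal and so more RGS4 inhibition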
# Target sequence (P49798 whole entry, looked up): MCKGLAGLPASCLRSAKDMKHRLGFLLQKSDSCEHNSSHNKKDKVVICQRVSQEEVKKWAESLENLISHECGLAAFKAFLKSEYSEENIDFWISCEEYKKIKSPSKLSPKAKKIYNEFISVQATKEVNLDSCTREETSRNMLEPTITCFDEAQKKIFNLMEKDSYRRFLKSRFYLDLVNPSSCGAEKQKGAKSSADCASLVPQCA
# MrgX1 ag: activates human MrgX1 receptor signaling; B-score at 10 µM; actives 0.44% (n = 310,000); AID 588627; Q96LB2; MrgX1-HEK293 cells, Fluo-4 calcium fluorescence, agonist mode; active compounds read high;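 active means calcium response B-score plate-corrected fluorescence ratio at least 3 library SD, with starting fluorescence B-score inside 5 SD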
# Target sequence (Q96LB2 whole entry, looked up): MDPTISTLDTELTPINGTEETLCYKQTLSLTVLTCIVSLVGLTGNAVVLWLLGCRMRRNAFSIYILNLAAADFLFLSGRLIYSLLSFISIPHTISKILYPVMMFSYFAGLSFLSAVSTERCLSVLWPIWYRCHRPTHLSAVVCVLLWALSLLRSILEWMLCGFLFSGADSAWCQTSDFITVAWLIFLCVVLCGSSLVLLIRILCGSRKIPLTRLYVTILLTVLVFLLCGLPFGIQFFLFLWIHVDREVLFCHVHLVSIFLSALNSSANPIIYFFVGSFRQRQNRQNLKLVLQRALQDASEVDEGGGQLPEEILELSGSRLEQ
#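 Material – MrgX1-expressing HEK293 cells · Input – 15,000 cells seeded per well · Dosing – compound as first of three additions · Times – overnight seeding, then 1 h dark dye loading · Measured by – kinetic Fluo-4 NW fluorescence of intracellular calcium · Read-out – B-scored fluorescence response ratio · Benchmarks – positive and negative control wells on each plate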
# RGS4 act: potentiators or activators of RGS4. HEK293 M3R/inducible RGS4, carbachol calcium flux Fluo4; active compounds read low. actives 0.92% (n = 310,000). B-score at 10 µM. AID 463111;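 active means B-score of the integrated calcium signal more than 4 SD below the library mean, with starting fluorescence not abnormally high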;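 further: negative B-score means reduced calcium response which marks RGS4 activation or potentiation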
#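 Assay system: HEK293 FlpIn-TREx cells, stable M3R, doxycycline-inducible RGS4 / Probe or stimulus: carbachol, ECmax concentration / Times: overnight RGS4 induction, 30 min dye load 37 °C, 20 min compound RT / Signal: kinetic calcium fluorescence imaging with Fluo4-AM dye, 2 µM / Measure: Agonist-evoked peak-minus-minimum fluorescence over baseline, integrated ratio, B score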
# MrgX1 antag: antagonists of human MrgX1 receptor | Q96LB2 | MRGX1-HEK293 calcium flux, Fluo-4, BAM8-22 antagonism; active compounds read low | B-score at 10 µM | actives 1.3% (n = 310,000);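 active means calcium-response B-score plate-corrected more than 3 library SD below zero, starting fluorescence within 5 deviations, no agonist response on first addition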;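 further: peak minus trough fluorescence over baseline after final BAM8-22 challenge near maximal dose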
# MrgX1 PAM: human MrgX1 positive allosteric modulation, primary screen; AID 588675; B-score at 10 µM; actives 0.63% (n = 310,000); Q96LB2; MrgX1-HEK293, Fluo-4 calcium flux, FDSS; active compounds read high;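 active means plate-corrected calcium response at least 3 library SD above typical, normal starting fluorescence, not activating the receptor alone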;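 further: compound read alongside a low EC10 to EC30 dose of BAM8-22 agonist; peak minus trough fluorescence over baseline measured at the second addition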
# MrgX1 PAM conf: human MrgX1 positive allosteric modulation, re-confirmation. activation (ratio percentage), % at 10 µM. actives 13% (n = 1,200). shares compounds with MrgX1 PAM. MrgX1-HEK293, Fluo-4 calcium fluorescence, FDSS;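 active means ratio at least 3 SD above the weak peptide control, stable starting fluorescence, no direct agonism earlier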;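 further: compound followed by low BAM8-22 agonist challenge near EC20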
# HEK293 Ca flux: MrgX1 antagonist counter-screen hit in parental HEK293 cells; actives 2% (n = 4,000); shares compounds with MrgX1 antag; Fluo-4 calcium fluorescence, FDSS; fluorescence ratio F(max-min)/F0 at 10 µM;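 active means duplicate-averaged calcium fluorescence ratio at least three times the standard deviation of buffer wells, a nonspecific response in parental cells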
# HEK293 Ca counter: activity in parental HEK293 cells without MrgX1. shares compounds with MrgX1 antag. parental HEK293 calcium flux, Fluo-4 fluorescence ratio; active compounds read high. fluorescence ratio F(max-min)/F0 at 10 µM. actives 0.4% (n = 4,000). AID 624114;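 active means calcium fluorescence ratio, averaged over duplicates, at least 3 SD of the buffer-well ratio, meaning a nonspecific response in receptor-free cells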;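 further: untransfected parental HEK293 lacking MrgX1 used as counterscreen for MrgX1 allosteric activators; fluorescence change taken during the second addition on a kinetic imager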
# HEK293 Ca cntr2: counter-screen for MrgX1 activators: effect in parental HEK293 cells. shares compounds with MrgX1 antag. Fluo-4 calcium fluorescence (FDSS); active compounds read high. fluorescence ratio F(max-min)/F0 at 10 µM. actives 8.7% (n = 4,000);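 active means calcium fluorescence ratio at least three times the spread of buffer wells, meaning a non-specific response in parental cells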
# * = called active by the depositor; i = inactive; / = no result shown.
SMILES,RGS4 block,MrgX1 ag,RGS4 act,MrgX1 antag,MrgX1 PAM,MrgX1 PAM conf,HEK293 Ca flux,HEK293 Ca counter,HEK293 Ca cntr2
N#CC1=C(N)OC2=C(CCc3ccccc32)C1c1ccccc1 (stereo not given),i,i,i,i,9.7*,i,i,i,i
COc1ccc(OC)c(-c2csc(NC(=O)Cc3cccs3)n2)c1,i,i,i,i,7.2*,i,i,i,i
CC(NC(=O)c1ccccc1)C(=O)N/N=C/c1ccco1 (stereo not given),i,i,i,i,i,/,/,/,/
CCCNC(=O)OCC12CC3CC(CC(C3)C1)C2,i,i,i,i,9.7*,i,i,i,i
O=C(NCc1ccc(F)cc1)C(=O)NCC1CCCN1S(=O)(=O)c1ccccc1 (stereo not given),i,i,i,i,i,/,/,/,/
COc1ccc2nc(NC(=S)N(C)C)sc2c1,i,i,i,i,12*,i,i,i,i
Cc1sc2nc(-c3ccc(Br)cc3)oc(=O)c2c1C,i,i,i,i,6.6*,i,i,i,i
Nc1nonc1-n1nnc(C(=O)N/N=C/c2ccc(OCc3ccccc3F)cc2)c1CNc1ccccc1,i,i,i,i,i,/,/,/,/
O=c1oc2cc(O)ccc2cc1-c1nc2c(s1)CCc1ccccc1-2,/,i,/,i,i,/,/,/,/
C=CCc1c(C)nc(SC)nc1Nc1ccc(C(C)=O)cc1,i,i,i,i,7*,i,i,i,i
CCOC(=O)N1CCC(NC(=O)c2ccc3c(c2)N=C(C)c2c(C)ccc(C)c2S3)CC1,i,i,i,i,i,/,/,/,/
Cc1cccn2c(=O)c3cc(S(=O)(=O)c4ccccc4)c(=N)n(CC4CCCO4)c3nc12 (stereo not given),i,i,i,i,i,/,/,/,/
Cc1cccc(S(=O)(=O)Nc2cccc3c2C(=O)c2ccccc2-3)c1,i,i,i,i,15*,i,i,i,47*
O=C(Oc1ccnc2cc(Cl)ccc12)N1CCCCCC1,i,i,i,i,15*,i,i,i,i
O=C(Nc1nc2n(n1)C(c1ccccc1)CC(c1ccc(Cl)cc1)N2)c1ccco1 (stereo not given),i,i,i,i,7.3*,i,i,i,i
O=C(CSc1nnc2ccc(-c3ccc(F)cc3)nn12)N1CCCC1,i,i,i,i,i,/,/,/,/
COc1ccccc1NC(=O)NCC1CC1(Cl)Cl (stereo not given),i,i,i,i,i,/,/,/,/
O=c1c2ccccc2nc(/C=C/c2ccccc2)n1CCCO,i,i,i,i,11*,i,i,i,i
CC1CCCC(C)N1C(=O)CSc1nnc(NC(=O)c2cccs2)s1 (stereo not given),i,i,i,i,14*,i,i,i,i
Cc1c(C(=O)OCC(C)(C)CN(C)C)oc2ccccc12,i,i,i,i,i,/,/,/,/
CC(NC(=O)C1CCN(S(=O)(=O)c2cccc3cccnc23)CC1)c1ccccc1 (stereo not given),i,i,i,i,6.5*,i,i,i,i
CN(C)C(=O)COc1ncnc2scc(-c3ccc(F)cc3)c12,i,i,i,i,8.2*,35%*,i,i,i
O=S(=O)(NCc1ccccn1)c1ccccn1,i,i,i,i,i,/,/,/,/
Cc1ccc(S(=O)(=O)Nc2cccc(-c3ccc4nncn4n3)c2)cc1,i,i,i,i,i,/,/,/,/
O=C(Nc1c(C(=O)N2CCN(c3ccccn3)CC2)oc2ccccc12)c1cccc([N+](=O)[O-])c1,i,i,i,i,i,/,/,/,/
SMILES,RGS4 block,MrgX1 ag,RGS4 act,MrgX1 antag,MrgX1 PAM,MrgX1 PAM conf,HEK293 Ca flux,HEK293 Ca counter,HEK293 Ca cntr2
O=C(CC1C(=O)NCCN1Cc1cccc(C(F)(F)F)c1)NC1CCCCCC1 (stereo not given),i,i,i,i,i,/,/,/,/
Cc1ccc(N(CC(=O)NCc2ccccc2)S(=O)(=O)c2c(C)noc2C)cc1,i,i,i,i,i,/,/,/,/
CCc1cc2ccc(OC)cc2nc1SCC(=O)N1CCN(C(=O)c2ccco2)CC1,i,i,i,i,6.6*,i,i,i,i
CCOc1ccccc1N1CCN(C(=O)Nc2cccc(Cl)c2)CC1,i,i,i,i,11*,i,i,i,i
Nc1nnc(SCc2ccccc2Cl)s1,i,i,i,i,i,/,/,/,/
CN(C#N)c1nc(Cl)nc(Nc2cccc(Cl)c2)n1,i,i,i,i,i,/,/,/,/
CCCCCCn1c(N2CCCC2)nc2c1c(=O)[nH]c(=O)n2C,i,i,i,i,12*,9.9%*,i,i,i
COc1ccccc1-n1cc(-c2ccccc2)c2c(=S)nc[nH]c21,i,i,i,i,16*,i,i,i,i
COc1ccc(S(=O)(=O)n2nc(OC(=O)c3ccccc3Br)cc2N)cc1,i,i,i,i,10*,32%*,i,i,i
CCOC(=O)C(NCc1ccc2c(c1)OCO2)(NC(=O)c1ccccc1)C(F)(F)F (stereo not given),i,i,i,i,i,/,/,/,/
CC(=O)CSc1ccc(-c2nc3cc(C)c(C)cc3[nH]2)cn1,i,i,i,i,i,/,/,/,/
Cc1cccc(CN2CCN(Cc3cccc(-n4cccn4)c3)CC2CCO)n1 (stereo not given),i,i,i,i,i,/,/,/,/
CC1=C(C(=O)Nc2ccc(Cl)cc2)C2(CCCCC2)C(C(N)=O)C(=S)N1 (stereo not given),i,i,i,i,12*,i,i,i,i
Cc1ccc2c(c1)NC(=O)C(CC(=O)O)O2 (stereo not given),i,i,i,i,8.1*,i,i,i,i
CNc1nnc(-c2ccncc2)s1,i,i,i,i,i,/,/,/,/
COc1cccc(NC(=O)CN(C)C(=O)c2oc3c(ccc4ccccc43)c2C)c1,i,i,i,i,i,/,/,/,/
